# Assay results taken from ChEMBL document CHEMBL1142204, “Cathepsin A is the major hydrolase catalyzing the intracellular hydrolysis of the antiretroviral nucleotide phosphonoamidate prodrugs GS-7340 and GS-9131” (Antimicrob Agents Chemother, 2007).
# Tests used:
# Homo sapiens [1] = species: Homo sapiens; experiment: Activity of crude extract human PBMCs prodrug hydrolase from leukopheresis patient
# Homo sapiens [2] = species: Homo sapiens; experiment: Activity of human PBMCs prodrug hydrolase from leukopheresis patient in BS-HIC pool
# Homo sapiens [3] = species: Homo sapiens; experiment: Activity of human PBMCs prodrug hydrolase from leukopheresis patient in Q15 pool
# [4] = target: T1, Lysosomal protective protein (Homo sapiens) (UniProt P10619); experiment: Activity of purified human PBMCs Cat A from leukopheresis patient in Con A pool
# T1 sequence (whole entry): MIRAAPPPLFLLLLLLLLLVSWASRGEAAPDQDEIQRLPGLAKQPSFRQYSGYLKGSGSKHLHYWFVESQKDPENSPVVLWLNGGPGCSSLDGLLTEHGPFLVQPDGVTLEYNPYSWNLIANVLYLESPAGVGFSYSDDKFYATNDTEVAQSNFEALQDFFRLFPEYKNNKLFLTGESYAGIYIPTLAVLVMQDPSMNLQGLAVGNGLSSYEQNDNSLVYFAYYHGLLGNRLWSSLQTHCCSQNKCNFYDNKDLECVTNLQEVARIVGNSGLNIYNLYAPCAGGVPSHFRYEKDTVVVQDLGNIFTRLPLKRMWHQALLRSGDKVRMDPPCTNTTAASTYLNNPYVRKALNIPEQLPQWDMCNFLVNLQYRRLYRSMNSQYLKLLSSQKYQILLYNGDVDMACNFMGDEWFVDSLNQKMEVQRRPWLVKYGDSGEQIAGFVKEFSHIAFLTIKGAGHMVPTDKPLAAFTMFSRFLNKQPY
# In short: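 Hydrolase purified from fresh human leukopheresis PBMCs (NP-40 extract; Source Q15, butyl Sepharose HIC, then ConA chromatography). Protein by Bradford; specific activity (pmol/min/μg) corrected for estimated 29-kDa catalytic subunit fraction.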
structure (smiles),measurement,setting,value
CC(C)OC(=O)[C@H](C)N[P@](=O)(CO[C@H](C)Cn1cnc2c(N)ncnc21)Oc1ccccc1,Activity,Homo sapiens [1],16 pmol/min/µg
same,Activity,Homo sapiens [2],730 pmol/min/µg
same,Activity,Homo sapiens [3],112 pmol/min/µg
same,Activity,[4],35000 pmol/min/µg
